Laboratory results from ChEMBL document CHEMBL4354813, “Design, Synthesis, and Pharmacological Evaluation of Potent Positive Allosteric Modulators of the Glucagon-like Peptide-1 Receptor (GLP-1R)” (J Med Chem, 2020).
The source made the active and inactive calls. The calls are words filed in the database; no cut-off is given here.

Key:
[1] = Clearance in Wistar rat at 3 mg/kg, iv administered as single dose measured up to 24 hrs ESI-LC/MS-MS analysis; settings: in vivo
[2] = biological target: T1, Solute carrier organic anion transporter family member 1B3 (Homo sapiens, UniProt Q9NPD5); test: Substrate activity at human OATP1B3 expressed in HEK293 cells assessed as increase in compound uptake at 1 uM LC-MS/MS analysis; type: ADME, cell-based; settings: hek293, 1 µM, TDE = time-dependent effect
T1 sequence (Q9NPD5 whole entry): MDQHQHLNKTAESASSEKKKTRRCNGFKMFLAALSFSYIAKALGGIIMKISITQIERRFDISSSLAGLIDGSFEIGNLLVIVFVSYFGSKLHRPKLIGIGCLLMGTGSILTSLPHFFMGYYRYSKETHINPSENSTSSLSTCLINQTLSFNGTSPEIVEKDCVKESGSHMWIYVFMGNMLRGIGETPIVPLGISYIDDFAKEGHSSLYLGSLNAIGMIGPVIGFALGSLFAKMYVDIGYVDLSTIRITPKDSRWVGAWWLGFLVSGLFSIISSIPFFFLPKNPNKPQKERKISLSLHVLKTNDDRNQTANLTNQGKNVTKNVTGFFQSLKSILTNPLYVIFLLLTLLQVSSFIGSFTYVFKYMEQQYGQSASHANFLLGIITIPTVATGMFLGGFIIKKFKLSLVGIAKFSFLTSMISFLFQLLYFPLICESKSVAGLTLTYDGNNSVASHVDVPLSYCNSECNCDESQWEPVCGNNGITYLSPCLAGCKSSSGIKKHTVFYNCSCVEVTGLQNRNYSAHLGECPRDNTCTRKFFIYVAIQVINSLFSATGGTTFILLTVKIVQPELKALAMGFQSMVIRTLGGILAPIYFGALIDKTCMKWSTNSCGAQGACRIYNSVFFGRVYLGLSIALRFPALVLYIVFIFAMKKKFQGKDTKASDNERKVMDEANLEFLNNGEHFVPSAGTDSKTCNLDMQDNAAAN
Summary of the method: (§1)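 HEK-TR cells overexpressing hOATP1B1 or hOATP1B3, run in parallel with control HEK-TR cells, seeded at 1 x 10⁵ cells/well one day before. Time-dependent uptake of 1 μM compound in HBSS at 37 °C, quadruplicates. Uptake stopped with ice-cold buffer, cells washed, lysed and quantified by LC-MS/MS. Uptake ratio calculated against the control cells.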

[3] = Chemical stability in presence of GSH; type: physicochemical
[4] = Solubility in pH 7.4 buffer; type: physicochemical
OATP1B1 = biological target: T2, OATP1B1 (Homo sapiens, UniProt Q9Y6L6); test: Substrate activity at human OATP1B1 expressed in HEK293 cells assessed as increase in compound uptake at 1 uM incubated up to 15 mins LC-MS/MS analysis relative to control relative to control; type: ADME, cell-based; settings: HEK293 cells expressing human OATP1B1, read-out: FC
T2 sequence (Q9Y6L6 whole entry): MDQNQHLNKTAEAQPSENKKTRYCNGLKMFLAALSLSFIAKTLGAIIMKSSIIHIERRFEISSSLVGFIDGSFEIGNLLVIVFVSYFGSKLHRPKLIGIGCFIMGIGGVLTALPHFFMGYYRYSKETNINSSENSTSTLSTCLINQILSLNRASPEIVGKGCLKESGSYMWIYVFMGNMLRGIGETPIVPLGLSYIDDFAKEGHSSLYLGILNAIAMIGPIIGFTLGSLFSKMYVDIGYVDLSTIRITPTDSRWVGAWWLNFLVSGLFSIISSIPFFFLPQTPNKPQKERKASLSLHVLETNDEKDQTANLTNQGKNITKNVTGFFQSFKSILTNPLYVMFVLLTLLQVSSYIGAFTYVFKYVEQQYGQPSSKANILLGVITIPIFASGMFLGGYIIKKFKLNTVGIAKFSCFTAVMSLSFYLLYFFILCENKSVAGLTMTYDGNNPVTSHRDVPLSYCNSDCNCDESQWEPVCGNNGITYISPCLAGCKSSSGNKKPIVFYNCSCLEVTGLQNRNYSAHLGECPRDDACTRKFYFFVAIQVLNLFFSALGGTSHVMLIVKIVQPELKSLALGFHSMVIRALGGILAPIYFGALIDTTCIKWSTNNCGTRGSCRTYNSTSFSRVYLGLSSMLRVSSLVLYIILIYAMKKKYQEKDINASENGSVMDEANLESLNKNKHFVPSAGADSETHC
Summary of the method: as §1

Mus musculus [5] = test: Suppression of blood glucose concentration in ob/ob C57Bl/6J mouse model of T2DM at 30 mg/kg, po dosed 1 hrs before test and treated with 60 mg/kg, po OATP/MRP2 inhibitor rifampicin 2.5 hrs prior to oral glucose-tolerance test; type: functional, organism-based
Summary of the method: (§2)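 Male ob/ob mice aged 10–11 weeks, n=7, randomised on blood glucose and fasted overnight. Rifampicin 60 mg/kg p.o. 2.5 h before the oGTT, compound 30 mg/kg p.o. 1 h before, GLP1(9-36)NH2 i.p. 15 min before, each given as indicated. Glucose 2 g/kg orally. Tail-vein glucose by glucometer at 0, 15, 30, 60 and 90 min.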

[6] = Cmax in C57Bl6 mouse at 10 mg/kg, po administered as single dose measured up to 24 hrs ESI-LC/MS-MS analysis; type: ADME, organism-based; design: dose 10 mg/kg, route oral; settings: in vivo
Summary of the method: (§3)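 Single dose of compound: 3 mg/kg i.v. in solution (75% water : 25% of 75% Glycoferol/25% Cremophor) or 10 mg/kg p.o. as wet-milled suspension (0.6% methylcellulose, 0.5% Tween 80 in water); male Wistar rats n=3 per route, female C57Bl6 mice n=24 per route. Plasma sampled 0.25–24 h (p.o.), 0.083–24 h (i.v.); heparinized plasma, acetonitrile precipitation, ESI-LC/MS-MS (LOQ 1 ng/mL rat, 5 ng/mL mouse); noncompartmental analysis, linear trapezoidal.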

[7] = Oral bioavailability in C57Bl6 mouse at 10 mg/kg administered as single dose measured up to 24 hrs ESI-LC/MS-MS analysis; type: ADME, organism-based; settings: in vivo
Summary of the method: as §3

[8] = Stability in mouse plasma by LC-MS/MS analysis; type: ADME, cell-free
[9] = Clearance in Wistar rat at 3 mg/kg, iv administered as single dose treated 2 hrs after dosing with 40 mg/kg, po OATP/MRP2 inhibitor rifampicin and measured up to 24 hrs ESI-LC/MS-MS analysis; type: ADME, organism-based; settings: in vivo
Summary of the method: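 Male Wistar rats (n=3 per route) pretreated orally with rifampicin 40 mg/kg (0.6% methylcellulose, 0.5% Tween 80 in water) 2 h before compound, given 3 mg/kg i.v. in Glycoferol/Cremophor-water solution or 10 mg/kg p.o. wet-milled suspension. Plasma sampled up to 24 h; ESI-LC/MS-MS after acetonitrile precipitation (LOQ 1 ng/mL); noncompartmental analysis.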

Mus musculus [10] = test: Suppression of blood glucose concentration in ob/ob C57Bl/6J mouse model of T2DM at 30 mg/kg, po in absence of OATP/MRP2 inhibitor rifampicin and/or GLP1(9-36)NH2 by oral glucose-tolerance test; type: functional, organism-based
Summary of the method: as §2

CL [1]: 118 mL/min/kg
Activity [2]: Tde
Stability [3]: 100%
solubility [4]: > 853 µM
uptake ratio at 0.25 h, 1 µM (OATP1B1): 6 to 22
Cmax [6]: 227 ng/mL
bioavailability [7]: 7.2%
Stability [8]: 98%
clearance [9]: 19.2 mL/min/kg
SMILES: CC(C)(C)OC(=O)n1c2c(c3ccccc31)C[C@H]1C(=O)N3C[C@@H](CC(=O)O)C[C@H]3[C@@H]2N1C(=O)CC1CCC(F)(F)CC1
Activity (Mus musculus [5]): inactive
Activity (Mus musculus [10]): inactive
